Measurements as given in ChEMBL document CHEMBL3044648, “Quantitative structure-activity relationships of monoterpenoid binding activities to the housefly GABA receptor” (2012).

Assays:
Musca domestica = assay: Toxicity to Musca domestica (house fly) applied to pronotum assessed as compound level per fly causing insect mortality measured after 24 hr; type: functional
[1] = target: T1, GABA receptor subunit (Musca domestica) (UniProt Q75NA5); assay: Displacement of [3H]TBOB binding to GABA receptor in Musca domestica (house fly) heads homogenates assessed as [3H]TBOB binding at 500 uM incubated for 90 min by scintillation counting method
T1 sequence (whole entry): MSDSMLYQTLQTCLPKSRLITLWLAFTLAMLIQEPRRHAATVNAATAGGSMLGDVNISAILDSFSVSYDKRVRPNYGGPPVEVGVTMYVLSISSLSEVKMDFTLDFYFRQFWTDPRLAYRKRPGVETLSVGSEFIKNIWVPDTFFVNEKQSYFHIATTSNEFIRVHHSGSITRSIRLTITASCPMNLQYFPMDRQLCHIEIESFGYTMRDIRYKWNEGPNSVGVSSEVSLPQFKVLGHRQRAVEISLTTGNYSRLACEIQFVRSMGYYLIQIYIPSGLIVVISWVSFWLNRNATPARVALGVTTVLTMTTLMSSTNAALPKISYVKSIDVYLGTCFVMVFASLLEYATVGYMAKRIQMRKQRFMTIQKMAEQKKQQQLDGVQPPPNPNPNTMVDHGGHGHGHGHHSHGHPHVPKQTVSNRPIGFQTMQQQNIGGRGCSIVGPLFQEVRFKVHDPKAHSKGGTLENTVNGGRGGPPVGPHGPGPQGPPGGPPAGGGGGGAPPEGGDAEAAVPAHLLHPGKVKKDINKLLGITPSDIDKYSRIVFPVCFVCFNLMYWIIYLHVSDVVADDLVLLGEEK
Procedure, shortened: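 House fly head membranes (homogenized in 10 mM Tris-HCl pH 7.5 with 0.25 M sucrose, pelleted at 25,000xg, resuspended in 10 mM phosphate pH 7.5 with 300 mM NaCl); 20 µg protein incubated 90 min at 20 °C with 4 nM [³H]-TBOB and 500 µM monoterpenoid; GF/B filtration; nonspecific binding with 100 µM picrotoxin; specific binding as % of untreated; at least three repeats, mean ± SEM.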

| Compound | LD50 (Musca domestica) | Activity [1] |
| --- | --- | --- |
| CC(C)=C1CC[C@@H](C)CC1=O [PULEGONE] | 92.2 µg | 132% |
| C=CCc1ccc2c(c1)OCO2 [SAFROLE] | 18.3 µg | 43% |
| O=C(O)/C=C/c1ccccc1 |  | 101% |
| CCC(=O)OCCc1ccccc1 [PHENETHYL PROPIONATE] | 66.6 µg | 95% |
| C=CCc1ccc(O)c(OC)c1 [EUGENOL] | 46.4 µg | 88% |
| Cc1ccc(C(C)C)cc1O [CARVACROL] | 60.1 µg | 156% |
| COC(=O)c1ccccc1O [METHYL SALICYLATE] | 41.2 µg | 103% |
| Cc1ccc(C(C)C)cc1 [P-CYMENE] | 94.7 µg | 90% |
| COc1cc(C=O)ccc1O [VANILLIN] | >500 µg | 82% |
| C=C(C)C1CCC2(C)OC2C1 (stereo not given) [LIMONENE OXIDE] | 67.8 µg | 141% |
| C=C(C)[C@H]1CC=C(C)CC1 [D-LIMONENE] | 89.4 µg | 86% |
| O=Cc1ccc2c(c1)OCO2 [PIPERONAL] | 36.1 µg | 93% |
| CC(C)C12CCC(C)(CC1)O2 [1,4-CINEOLE] | 151.7 µg | 117% |
| CC(C)=CCC[C@@H](C)CC=O [CITRONELLAL] | 46.8 µg | 92% |
| CC1=CC[C@@H](C(C)(C)O)CC1 |  | 95% |
| CC1CCC(C(C)C)C(O)C1 (stereo not given) [MENTHOL] | 128.9 µg | 80% |
| C=CC(C)(O)CCC=C(C)C (stereo not given) [LINALOOL] | 72.3 µg | 124% |
| Cc1ccc(C(C)C)c(O)c1 |  | 180% |
| CC(C)=CCCC(C)CC(=O)O (stereo not given) [CITRONELLIC ACID] | 25.2 µg | 138% |
| CC12CCC(CC1=O)C2(C)C (stereo not given) [CAMPHOR] | 149.5 µg | 70% |
| CC12CCC(CC1)C(C)(C)O2 [EUCALYPTOL] | 63.2 µg | 122% |
| CC(C)[C@H]1CC[C@H](C)CC1=O (relative stereo) |  | 86% |
